Source: ChEMBL document CHEMBL1147958, “Evaluation of the anti-inflammatory and anti-nociceptive activities of novel synthesized melatonin analogues” (2007)

Legend:
[1] = test system: Rattus norvegicus; test: Inhibition of carrageenan-induced paw oedema in Sprague-Dawley rat at 6.88 mg/kg, sc after 4 hrs; type: functional; conditions: read-out: Inhibition, route subcutaneous
Outline: (§1)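 Rats (n = 6/group) got the test agent s.c. (0.5 mL) as a 30 min pretreatment. Oedema was induced by sub-plantar 1% lambda-carrageenan in saline into the right hind paw, with saline in the contralateral paw. Paw volume was measured by plethysmometer before injection and at 1, 2, 3 and 4 h, and expressed as % change from pre-drug values.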

[2] = test system: Rattus norvegicus; test: Inhibition of carrageenan-induced paw oedema in Sprague-Dawley rat at 6.88 mg/kg, sc after 3 hrs; type: functional; conditions: read-out: Inhibition, route subcutaneous; outline: as §1
[3] = test system: Rattus norvegicus; test: Antinociceptive activity in Sprague-Dawley rat assessed as inhibition of number of indomethacin-induced gastric lesions at 6.88 mg/kg, sc; type: functional; conditions: Stomach, route subcutaneous
Outline: (§2)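 Sprague-Dawley rats (120–130 g, food and water ad libitum) got indomethacin 20 mg/kg s.c. to induce gastric mucosal damage, with the test agent given s.c. at the time of indomethacin injection. Rats were killed 24 h later. Stomachs were opened along the greater curvature, rinsed with saline, and lesions counted and severity-scored on a previously described scale. Results are % decrease versus the indomethacin control.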

[4] = test system: Rattus norvegicus; test: Antinociceptive activity in Sprague-Dawley rat at 6.88 mg/kg, sc assessed as increase in latency time after 2 hrs by hot plate method; type: functional; conditions: route subcutaneous
Outline: (§3)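 Rats (n = 6/group) were dosed s.c. 30 min before testing on a hot-plate held at 52 °C, 30 s cut-off. Reaction latency was read at 1 and 2 h and expressed as % increase over each group's pre-drug basal latency, with indomethacin as the reference control. Groups were compared by ANOVA and Duncan's test.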

[5] = test system: Rattus norvegicus; test: Inhibition of carrageenan-induced paw oedema in Sprague-Dawley rat at 6.88 mg/kg, sc after 2 hrs; type: functional; conditions: read-out: Inhibition, route subcutaneous; outline: as §1
[6] = test system: Mus musculus; test: Antinociceptive activity in Swiss Albino mouse assessed as inhibition of acetic acid-induced writhes per 30 min at 6.88 mg/kg, sc; conditions: 0.5 h, read-out: Inhibition
[7] = test system: Rattus norvegicus; test: […] in Sprague-Dawley rat assessed as inhibition of indomethacin-induced gastric lesions severity at 6.88 mg/kg, sc; type: functional; conditions: Stomach, route subcutaneous; outline: as §2
[8] = test system: Rattus norvegicus; test: Inhibition of carrageenan-induced paw oedema in Sprague-Dawley rat at 6.88 mg/kg, sc after 1 hr; type: functional; conditions: read-out: Inhibition, route subcutaneous; outline: as §1
[9] = test system: Rattus norvegicus; test: Antinociceptive activity in Sprague-Dawley rat at 6.88 mg/kg, sc assessed as increase in latency time after 1 hr by hot plate method; type: functional; conditions: route subcutaneous; outline: as §3
[10] = test system: Rattus norvegicus; test: […] in Sprague-Dawley rat assessed as inhibition of indomethacin-induced gastric lesions severity at 5.40 mg/kg, sc; type: functional; conditions: Stomach, route subcutaneous; outline: as §2
[11] = test system: Rattus norvegicus; test: Antinociceptive activity in Sprague-Dawley rat at 5.40 mg/kg, sc assessed as increase in latency time after 1 hr by hot plate method; type: functional; conditions: dose 5.4 mg/kg; route subcutaneous; outline: as §3
[12] = test system: Rattus norvegicus; test: Inhibition of carrageenan-induced paw oedema in Sprague-Dawley rat at 5.40 mg/kg, sc after 2 hrs; type: functional; conditions: read-out: Inhibition, route subcutaneous; outline: as §1
[13] = test system: Rattus norvegicus; test: Antinociceptive activity in Sprague-Dawley rat assessed as inhibition of number of indomethacin-induced gastric lesions at 5.40 mg/kg, sc; type: functional; conditions: Stomach, route subcutaneous; outline: as §2
[14] = test system: Rattus norvegicus; test: Inhibition of carrageenan-induced paw oedema in Sprague-Dawley rat at 5.40 mg/kg, sc after 1 hr; type: functional; conditions: read-out: Inhibition, route subcutaneous; outline: as §1
[15] = test system: Mus musculus; test: Antinociceptive activity in Swiss Albino mouse assessed as inhibition of acetic acid-induced writhes per 30 min at 5.40 mg/kg, sc; conditions: 0.5 h
[16] = test system: Rattus norvegicus; test: Inhibition of carrageenan-induced paw oedema in Sprague-Dawley rat at 5.40 mg/kg, sc after 4 hrs; type: functional; conditions: read-out: Inhibition, route subcutaneous; outline: as §1
[17] = test system: Rattus norvegicus; test: Inhibition of carrageenan-induced paw oedema in Sprague-Dawley rat at 5.40 mg/kg, sc after 3 hrs; type: functional; conditions: read-out: Inhibition, route subcutaneous; outline: as §1
[18] = test system: Rattus norvegicus; test: Antinociceptive activity in Sprague-Dawley rat at 5.40 mg/kg, sc assessed as increase in latency time after 2 hrs by hot plate method; type: functional; conditions: dose 5.4 mg/kg; route subcutaneous; outline: as §3
[19] = test system: Rattus norvegicus; test: […] in Sprague-Dawley rat assessed as inhibition of indomethacin-induced gastric lesions severity at 5.16 mg/kg, sc; type: functional; conditions: Stomach, route subcutaneous; outline: as §2
[20] = test system: Rattus norvegicus; test: Inhibition of carrageenan-induced paw oedema in Sprague-Dawley rat at 5.16 mg/kg, sc after 3 hrs; type: functional; conditions: read-out: Inhibition, route subcutaneous; outline: as §1
[21] = test system: Mus musculus; test: Antinociceptive activity in Swiss Albino mouse assessed as inhibition of acetic acid-induced writhes per 30 min at 5.16 mg/kg, sc; conditions: 0.5 h, read-out: Inhibition
[22] = test system: Rattus norvegicus; test: Antinociceptive activity in Sprague-Dawley rat assessed as inhibition of number of indomethacin-induced gastric lesions at 5.16 mg/kg, sc; type: functional; conditions: Stomach, route subcutaneous; outline: as §2
[23] = test system: Rattus norvegicus; test: Inhibition of carrageenan-induced paw oedema in Sprague-Dawley rat at 5.16 mg/kg, sc after 2 hrs; type: functional; conditions: route subcutaneous; outline: as §1
[24] = test system: Rattus norvegicus; test: Inhibition of carrageenan-induced paw oedema in Sprague-Dawley rat at 5.16 mg/kg, sc after 1 hr; type: functional; conditions: read-out: Inhibition, route subcutaneous; outline: as §1
[25] = test system: Rattus norvegicus; test: Inhibition of carrageenan-induced paw oedema in Sprague-Dawley rat at 5.16 mg/kg, sc after 4 hrs; type: functional; conditions: route subcutaneous; outline: as §1
[26] = test system: Rattus norvegicus; test: Antinociceptive activity in Sprague-Dawley rat at 5.16 mg/kg, sc assessed as increase in latency time after 1 hr by hot plate method; type: functional; conditions: route subcutaneous; outline: as §3
[27] = test system: Rattus norvegicus; test: Antinociceptive activity in Sprague-Dawley rat at 5.16 mg/kg, sc assessed as increase in latency time after 2 hrs by hot plate method; type: functional; conditions: route subcutaneous; outline: as §3

SMILES: COc1ccc2c(c1)c(CCNC(C)=O)c1n2CC(c2ccccc2)=C(C#N)C1=N
- inhibition in vivo at 6.88 mg/kg [1]: 36.3%
- inhibition in vivo at 6.88 mg/kg [2]: 48%
- inhibition in vivo at 6.88 mg/kg [3]: 30.2%
- Activity [4]: 56.2%
- inhibition in vivo at 6.88 mg/kg [5]: 55.2%
- inhibition in vivo at 6.88 mg/kg [6]: 40.7%
- inhibition in vivo at 6.88 mg/kg [7]: 53.6%
- inhibition in vivo at 6.88 mg/kg [8]: 52.2%
- Activity [9]: 31.7%

SMILES: COc1ccc2c(c1)c(CCNC(C)=O)c1n2C(=N)C=C1NN
- inhibition in vivo at 5.4 mg/kg [10]: 57.7%
- Activity [11]: 43.7%
- inhibition in vivo at 5.4 mg/kg [12]: 52.6%
- inhibition in vivo at 5.4 mg/kg [13]: 53.9%
- inhibition in vivo at 5.4 mg/kg [14]: 54.8%
- inhibition in vivo at 5.4 mg/kg [15]: -81.1%
- inhibition in vivo at 5.4 mg/kg [16]: 36.8%
- inhibition in vivo at 5.4 mg/kg [17]: 44.2%
- Activity [18]: 243.7%

SMILES: COc1ccc2c(c1)c(CCNC(C)=O)c1n2C(=O)CC1=O
- inhibition in vivo at 5.16 mg/kg [19]: 54.8%
- inhibition in vivo at 5.16 mg/kg [20]: 30%
- inhibition in vivo at 5.16 mg/kg [21]: 24.4%
- inhibition in vivo at 5.16 mg/kg [22]: 43.5%
- inhibition in vivo at 5.16 mg/kg [23]: -35.7%
- inhibition in vivo at 5.16 mg/kg [24]: 42.9%
- inhibition in vivo at 5.16 mg/kg [25]: -27.1%
- Activity [26]: 103.6%
- Activity [27]: 132.3%
